The list is not random: actives were taken first. Their share in the collection is about 1.5%.
APJ agonist: agonists of human apelin receptor APJ, primary screen, CHO-K1 cells, PathHunter beta-arrestin, luminescence; P35414; 0.11% of 330,000 active; AID 2520, 2010; 0% DMSO wells, 100% apelin; activation, % at 20 µM;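 active means activation more than six SD over the plate average, tested at 20 µM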;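 further: 0% = DMSO alone and 100% = apelin-13 at 10 nM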
Target sequence (P35414 whole entry, looked up): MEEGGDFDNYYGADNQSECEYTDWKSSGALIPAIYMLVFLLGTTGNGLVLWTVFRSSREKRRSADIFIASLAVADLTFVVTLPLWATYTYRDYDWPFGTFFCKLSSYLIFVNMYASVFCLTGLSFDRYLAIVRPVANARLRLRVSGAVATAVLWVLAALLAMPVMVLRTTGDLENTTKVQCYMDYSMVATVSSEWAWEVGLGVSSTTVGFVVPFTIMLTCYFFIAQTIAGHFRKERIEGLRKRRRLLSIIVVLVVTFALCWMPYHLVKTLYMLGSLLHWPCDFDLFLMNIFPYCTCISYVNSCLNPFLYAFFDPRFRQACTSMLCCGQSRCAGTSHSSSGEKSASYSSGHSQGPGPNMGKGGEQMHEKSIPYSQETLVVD
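Assay system: CHO-K1 cells stably expressing ProLink-tagged human APJ and arrestin–beta-gal acceptor. Compound dosing: 20 µM single point, 1% DMSO. Times: 16-18 h seeding, 90 min dark compound exposure, 60 min detection. Detection: beta-gal luminescence. Evaluation: APJ–arrestin association signal. Controls: negative DMSO alone, positive Apelin-13 at 10 nM.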
APJ antagonist: antagonists of human apelin receptor APJ, primary screen, CHO-K1 cells, beta-arrestin complementation, luminescence. 0.32% of 330,000 active. AID 2521, 2010. inhibition, % at 20 µM. P35414;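 active means inhibition above about 40% at 20 µM, limit read from the data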;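 further: cells challenged with 10 nM apelin-13 agonist together with compound; plate controls were apelin-13 plus DMSO wells for no effect and DMSO wells lacking apelin-13 for full effect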
CCR6 antag: CCR6 receptor antagonists, primary screen, cell-based, CHO-K1, luminescence, beta-arrestin, uHTS. inhibition, % at 20 µM. 0.49% of 340,000 active. CHO-K1 CCR6 PathHunter beta-arrestin, CCL20-stimulated. AID 493098, 2011. C-C chemokine receptor type 6 (Homo sapiens), P51684;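 active means compounds whose inhibition of the agonist-driven luminescence signal at 20 µM reaches about 50%, limit read from the data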;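 further: cells stimulated with CCL20 at 14 nM final; plate controls were DMSO with CCL20 for no effect and DMSO without agonist for full effect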
CXCR6 inh: CXCR6 receptor inhibitors, primary screen, cell-based, beta-arrestin, luminescence, CHO-K1 PathHunter, 1536-well | C-X-C chemokine receptor type 6 (Homo sapiens), O00574 | inhibition, % at 20 µM | 0.36% of 360,000 active; in the data active means inhibition above about 34%, passing the limit was not always enough;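 further: antagonist mode with CXCL16 agonist at 10 nM final; 0% = 10 nM CXCL16 with DMSO and 100% = unstimulated wells without agonist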
EBI2 antag: EBI2 receptor antagonists, beta-arrestin recruitment, primary screen, cell-based, luminescence, 7a,25-OHC stimulation, uHTS. 7a,25-OHC stimulated. inhibition, % at 5 µM. 0.81% of 360,000 active; in the data active means inhibition above about 38%;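 further: enzyme fragment complementation signal reports receptor beta-arrestin coupling in cells; 0% = agonist plus DMSO wells and 100% = wells without agonist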
APJ antag conf: APJ antagonists blocking beta-arrestin recruitment, confirmation, cell-based, luminescence, single concentration, uHTS hits; 66% of 950 active; AID 2766, 2010; antagonist mode; shares compounds with APJ antagonist; inhibition, % at 20 µM; in the data active means inhibition above about 50%
Numbers without * were called inactive; . = no result shown.

SMILES	APJ agonist	APJ antagonist	CCR6 antag	CXCR6 inh	EBI2 antag	APJ antag conf
COC(=O)c1ccc(CSc2ccccc2NC(=S)Nc2cccc(C(F)(F)F)c2)o1	.	.	.	-9	-3	.
Oc1c(Cl)cc(Cl)cc1CNc1ccc(Br)cn1	10	2	-4	5	0	.
ON1C(c2ccc(Cl)cc2Cl)N(O)[C@H]2CCCC[C@H]21 (some centres undefined)	-9	55*	80*	8	-5	85*
COc1ccccc1NS(=O)(=O)c1cc([N+](=O)[O-])ccc1N/N=C/c1c(C)[nH]c2ccccc12	-13	58*	58*	46*	39*	84*
CCSc1nnc(NC(=O)c2ccccn2)s1	-6	44*	37	24	8	60*
COc1cccc(N=Nc2ccc(O)c3ncccc23)c1	-14	66*	60*	90*	12	96*
Cc1cc(C)c(OCC(=O)NCC(C)(C)N2CCOCC2)c(C)c1	-2	2	-11	-6	3	.
O=C(NC1CCCC1)C(c1ccncc1)N(C(=O)Cc1cccs1)c1cccc(F)c1 (centres undefined)	1	-1	5	3	-1	.
Cc1nn(-c2ccccn2)c2c1C(=O)CC(C)(C)C2Br (centres undefined)	-5	-7	-1	-3	-1	.
CC1=NN(c2ccccc2)C(=O)/C1=C/C=C/C=C/N(C)C	-8	65*	58*	49*	10	91*
Oc1ccc(-c2nnc(Nc3cccc(O)c3)c3ccccc23)cc1	-3	67*	6	-4	-3	-2
CCCCC[C@@H]1[C@H]2[C@H]3C(=O)N(c4ccccc4)C(=O)[C@H]3CC(=O)[C@H]2[C@H](c2ccccc2)N1S(=O)(=O)c1ccc(C)cc1	.	.	.	-6	-5	.
O=C1NC[C@@H](CCCCN2C[C@H](Cc3ccccc3)N(CCc3ccc(O)cc3)C(=O)C2=O)N(Cc2ccccc2)C1=O	.	.	.	-4	-1	.
O=C1/C(=C\c2cccc(O)c2O)SC(=S)N1Cc1ccccc1	-8	42*	47	35	5	68*
C/C(=N\NC(=S)Nc1cccc(C)c1)c1ccccc1	-6	44*	53*	33	26	91*
Cc1ccc(S(=O)(=O)N2CCCCC2)cc1NC(=O)Cn1cnc2c1c(=O)n(C)c(=O)n2C	-2	7	6	3	1	.
CC1(c2nnc(-c3ccc(F)cc3)o2)CC(c2ccc(Cl)cc2)=NO1 (centres undefined)	-3	-5	13	3	5	.
CCN(Cc1ccccc1)c1ccc(N=Nc2nn(C)c(C)c2[N+](=O)[O-])cc1	-7	44*	64*	49*	20	113*
Cc1c(Cl)cccc1NC(=S)NCc1ccc(F)cc1	2	-3	4	-9	-5	.
Cc1cc2c(cc1S(=O)(=O)Nc1ccc(OC(F)(F)F)cc1)OCC(=O)N2	-3	3	-8	-2	-12	.
COc1ccccc1C(=O)Nc1ccc(Cc2ccncc2)cc1	.	-4	11	-14	1	.
O=C(NNc1cc(Br)c(O)c(Br)c1)c1ccccc1	-14	96*	87*	59*	38	137*
Oc1ccc(/C=N/NC(=S)N2CCOCC2)cc1	-6	27	27	19	-9	.
O=C(/C=C/c1ccc(S(=O)(=O)N2CCOCC2)cc1)N1CCN(c2ccc(F)cc2)CC1	-2	-3	2	-15	-8	.
COc1ccccc1N1CCN(C(=O)c2c(C)cc(=O)oc2C)CC1	-2	57*	16	-2	1	19
SMILES	APJ agonist	APJ antagonist	CCR6 antag	CXCR6 inh	EBI2 antag	APJ antag conf
O=C(COc1ccc(Cl)cc1Br)N1CCN(c2ncccn2)CC1	13	15	22	-3	31	.
CC(C)(C)c1ccc(C(=O)Nc2ccc(O)c3c(=O)cc(-c4ccccc4Cl)oc23)cc1	0	4	-1	-4	-13	.
CCn1c(-c2ccccc2)ccc(C#N)c1=O	-1	50*	5	0	4	47
Cc1ccc(C(=O)COC(=O)CCC(=O)NC2CCCCC2)cc1[N+](=O)[O-]	-10	49*	27	22	-1	35
CN(C)CCN(Cc1ccco1)C(=O)c1cc2c(Cl)nc3ccccc3c2s1	-3	41*	31	3	4	69*
O=[N+]([O-])c1cccc(/C=N/Nc2nc(NCc3ccccc3)nc(N3CCOCC3)n2)c1O	-10	76*	107*	95*	76*	124*
CCOC(=O)C1=CCN(S(=O)(=O)c2ccccc2Br)C1c1ccc(F)cc1 (centres undefined)	.	.	.	2	12	.
O=C(N/N=C\c1ccc([N+](=O)[O-])o1)c1cncc(Br)c1	3	42*	18	-11	7	22
NNc1nc(-c2ccccc2)cc(-c2ccc(Br)cc2)n1	-13	73*	37	12	22	105*
CCC(=O)Nc1ccc2ccccc2c1	0	-19	5	-6	-3	.
CCSc1nnc(NC(=O)c2cnccn2)s1	-1	5	3	.	.	.
CC(C(=O)NCC1CCCO1)n1cc([N+](=O)[O-])cn1 (centres undefined)	-2	-8	-10	-8	-15	.
O=[N+]([O-])c1cccc(/C=N/NS(=O)(=O)c2ccccc2)c1	-10	65*	47	10	5	68*
Cc1cc(C)nc(NNS(=O)(=O)c2ccc(F)c(Cl)c2)n1	-22	53*	42	21	30	109*
Cc1cc(C)nc(NNS(=O)(=O)c2ccc(Cl)cc2)n1	-17	75*	53*	26	7	113*
CN(C)C(CNC(=O)c1cc(S(=O)(=O)N(C)Cc2ccccc2)ccc1Cl)c1ccco1 (centres undefined)	2	6	2	-8	-1	.
Cc1ccccc1NC(=O)CCC(=O)OCC(=O)c1cccc([N+](=O)[O-])c1	-9	56*	54*	33	7	98*
CC(=O)N1CCN(C(=O)c2ccc(Oc3ccccc3)cc2)CC1	-3	5	-7	4	2	.
O=C1C=C(c2ccc(-c3ccccc3)c(F)c2)C[C@@H](c2ccc(Cl)cc2)C1	-2	0	12	-9	38	.

Screens from PubChem.
